# Key:
# Cytochrome P450 2C19 = Cytochrome P450 2C19 (Homo sapiens, UniProt P33261); experiment: Inhibition of human CYP2C19 expressed in baculovirus infected insect cells using beetle D-luciferin as substrate preincubated for 30 mins followed by NADPH addition and measured after 30 mins by CYP450-Glo assay
# Leishmania infantum = experiment: Growth inhibition of luciferase expressing Leishmania infantum axenic amastigotes infected in human THP1 cells at 10 uM measured after 72 hrs by steady-glo luminescence assay relative to control; format: organism-based; settings: for growth inhibition (GI): leishmania infantum, 72 h, 10 µM; for inhibition at 10 µM: Leishmania infantum, THP-1, 72 h, read-out: GI
# [1] = target: T1, Pteridine reductase 1 (Leishmania major) (UniProt Q01782); experiment: Inhibition of Leishmania major pteridine reductase 1 at 50 uM using di-hydrobiopterine as substrate in presence of NADPH relative to control
# T1 sequence (whole entry): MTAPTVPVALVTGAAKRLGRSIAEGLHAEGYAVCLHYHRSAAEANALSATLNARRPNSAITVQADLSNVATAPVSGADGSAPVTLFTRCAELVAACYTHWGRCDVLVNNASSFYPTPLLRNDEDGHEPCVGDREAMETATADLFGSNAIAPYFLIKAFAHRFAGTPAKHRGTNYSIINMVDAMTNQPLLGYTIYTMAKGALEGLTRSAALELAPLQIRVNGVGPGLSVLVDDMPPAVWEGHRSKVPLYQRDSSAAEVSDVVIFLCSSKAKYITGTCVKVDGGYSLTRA
# Method in brief: (§1)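 Photometric PTR1 assay with NADPH and dihydrobiopterin substrate. H₄B formation is coupled non-enzymatically to cytochrome c reduction, read as signal increase at 550 nm.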
# Cytochrome P450 3A4 = Cytochrome P450 3A4 (Homo sapiens, UniProt P08684); experiment: Inhibition of human CYP3A4 expressed in baculovirus infected insect cells using beetle D-luciferin as substrate preincubated for 30 mins followed by NADPH addition and measured after 30 mins by CYP450-Glo assay
# Chain of Cytochrome P450 3A4 (P08684 whole entry): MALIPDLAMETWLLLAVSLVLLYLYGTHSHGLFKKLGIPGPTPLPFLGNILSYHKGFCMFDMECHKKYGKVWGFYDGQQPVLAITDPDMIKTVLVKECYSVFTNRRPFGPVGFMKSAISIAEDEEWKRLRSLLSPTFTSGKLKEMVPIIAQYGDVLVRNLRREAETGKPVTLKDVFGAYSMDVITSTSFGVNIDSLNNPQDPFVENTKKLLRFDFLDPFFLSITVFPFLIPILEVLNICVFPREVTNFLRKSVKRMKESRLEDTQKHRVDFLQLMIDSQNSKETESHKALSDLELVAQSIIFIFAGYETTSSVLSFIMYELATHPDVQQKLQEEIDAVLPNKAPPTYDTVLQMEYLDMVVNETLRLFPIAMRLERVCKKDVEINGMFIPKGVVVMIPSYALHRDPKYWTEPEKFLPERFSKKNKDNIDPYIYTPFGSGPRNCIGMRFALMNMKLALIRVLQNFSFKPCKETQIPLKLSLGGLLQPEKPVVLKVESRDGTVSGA
# Trypanosoma brucei [2] = experiment: Inhibition of N-terminal His-tagged Trypanosoma brucei pteridine reductase 1 at 50 uM using di-hydrobiopterine as substrate measured at 1 min interval for 50 mins in presence of NADPH relative to control; method in brief: as §1
# [3] = Cytotoxicity against human U2OS cells assessed as reduction in cell number; format: cell-based
# [4] = target: Voltage-gated inwardly rectifying potassium channel KCNH2 (Homo sapiens, UniProt Q12809); experiment: Displacement of Tracer Red from human ERG by fluorescence polarization assay
# Chain of Voltage-gated inwardly rectifying potassium channel KCNH2 (Q12809 whole entry): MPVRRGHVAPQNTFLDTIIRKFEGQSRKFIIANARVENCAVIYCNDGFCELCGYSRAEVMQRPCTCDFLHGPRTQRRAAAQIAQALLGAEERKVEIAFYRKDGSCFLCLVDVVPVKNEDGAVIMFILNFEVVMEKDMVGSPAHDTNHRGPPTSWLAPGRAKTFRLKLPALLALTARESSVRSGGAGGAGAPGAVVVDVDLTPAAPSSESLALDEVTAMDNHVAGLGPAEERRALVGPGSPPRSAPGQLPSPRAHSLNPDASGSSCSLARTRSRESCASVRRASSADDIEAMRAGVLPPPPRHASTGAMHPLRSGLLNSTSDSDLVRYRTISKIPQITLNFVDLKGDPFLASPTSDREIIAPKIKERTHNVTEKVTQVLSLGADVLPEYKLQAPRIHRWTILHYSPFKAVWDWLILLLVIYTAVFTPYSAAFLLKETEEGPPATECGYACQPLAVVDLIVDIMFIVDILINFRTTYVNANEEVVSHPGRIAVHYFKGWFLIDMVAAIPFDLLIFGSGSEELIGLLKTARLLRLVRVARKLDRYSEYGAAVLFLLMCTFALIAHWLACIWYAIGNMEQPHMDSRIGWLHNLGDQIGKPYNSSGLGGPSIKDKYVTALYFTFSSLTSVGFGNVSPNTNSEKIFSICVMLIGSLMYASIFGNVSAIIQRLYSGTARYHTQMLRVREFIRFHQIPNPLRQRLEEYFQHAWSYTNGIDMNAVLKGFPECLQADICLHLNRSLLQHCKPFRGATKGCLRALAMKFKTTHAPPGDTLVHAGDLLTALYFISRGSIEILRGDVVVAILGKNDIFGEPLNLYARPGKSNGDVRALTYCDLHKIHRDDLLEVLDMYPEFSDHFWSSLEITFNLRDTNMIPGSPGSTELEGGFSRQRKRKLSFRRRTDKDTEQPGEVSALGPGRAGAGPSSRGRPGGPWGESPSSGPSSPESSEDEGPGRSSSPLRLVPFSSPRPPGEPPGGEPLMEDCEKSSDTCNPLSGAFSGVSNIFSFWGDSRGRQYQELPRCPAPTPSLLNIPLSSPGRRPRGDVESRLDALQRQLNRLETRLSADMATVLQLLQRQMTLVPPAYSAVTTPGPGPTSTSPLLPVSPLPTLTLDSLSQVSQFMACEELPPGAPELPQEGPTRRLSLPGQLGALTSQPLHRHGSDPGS
# Cytochrome P450 2D6 = Cytochrome P450 2D6 (Homo sapiens, UniProt P10635); experiment: Inhibition of human CYP2D6 expressed in baculovirus infected insect cells using beetle D-luciferin as substrate preincubated for 30 mins followed by NADPH addition and measured after 30 mins by CYP450-Glo assay
# Chain of Cytochrome P450 2D6 (P10635 whole entry): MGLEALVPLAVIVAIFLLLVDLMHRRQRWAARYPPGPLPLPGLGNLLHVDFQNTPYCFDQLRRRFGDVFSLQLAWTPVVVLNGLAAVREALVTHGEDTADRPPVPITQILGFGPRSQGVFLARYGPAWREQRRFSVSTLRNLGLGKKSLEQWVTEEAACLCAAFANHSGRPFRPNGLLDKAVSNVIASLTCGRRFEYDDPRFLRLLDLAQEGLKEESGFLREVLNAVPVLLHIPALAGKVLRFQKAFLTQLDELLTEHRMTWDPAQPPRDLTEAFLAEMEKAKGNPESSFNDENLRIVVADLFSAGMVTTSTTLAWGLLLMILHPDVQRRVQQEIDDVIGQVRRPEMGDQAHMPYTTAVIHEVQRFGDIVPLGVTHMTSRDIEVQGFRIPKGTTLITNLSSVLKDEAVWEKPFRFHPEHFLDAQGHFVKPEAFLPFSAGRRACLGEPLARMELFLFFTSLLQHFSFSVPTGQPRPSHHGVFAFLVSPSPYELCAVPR
# Cytochrome P450 2C9 = Cytochrome P450 2C9 (Homo sapiens, UniProt P11712); experiment: Inhibition of human CYP2C9 expressed in baculovirus infected insect cells using beetle D-luciferin as substrate preincubated for 30 mins followed by NADPH addition and measured after 30 mins by CYP450-Glo assay
# Chain of Cytochrome P450 2C9 (P11712 whole entry): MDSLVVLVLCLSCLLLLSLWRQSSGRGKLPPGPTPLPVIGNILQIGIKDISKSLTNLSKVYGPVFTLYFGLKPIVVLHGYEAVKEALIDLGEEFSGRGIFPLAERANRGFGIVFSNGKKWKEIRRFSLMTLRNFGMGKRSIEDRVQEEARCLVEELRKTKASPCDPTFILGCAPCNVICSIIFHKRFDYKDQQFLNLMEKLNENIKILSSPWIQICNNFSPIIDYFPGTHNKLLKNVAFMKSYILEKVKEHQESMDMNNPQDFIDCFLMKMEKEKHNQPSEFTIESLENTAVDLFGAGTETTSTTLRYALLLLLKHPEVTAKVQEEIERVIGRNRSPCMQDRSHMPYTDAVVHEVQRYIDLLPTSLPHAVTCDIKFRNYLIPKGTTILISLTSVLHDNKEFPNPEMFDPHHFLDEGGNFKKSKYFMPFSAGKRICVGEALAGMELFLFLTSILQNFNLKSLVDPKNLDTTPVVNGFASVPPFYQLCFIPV
# [5] = Cytotoxicity against human THP1 cells after 72 hrs by MTT assay; format: cell-based, THP-1; settings: read-out: NOAEL
# Trypanosoma cruzi = experiment: Growth inhibition of trypomastigote form of Trypanosoma cruzi Y infected in human U2OS cells at 50 uM measured after 72 hrs by DRAQ5 DNA dye based confocal microscopic analysis relative to control; format: organism-based; settings: for growth inhibition (GI): trypanosoma cruzi, 50 µM; for inhibition at 50 µM: Trypanosoma cruzi, Y, U2OS, read-out: GI
# Trypanosoma brucei [6] = experiment: Growth inhibition of Trypanosoma brucei bloodstream forms at 10 uM measured after 72 hrs by resazurin-based fluorescence assay relative to control; format: organism-based; settings: Trypanosoma brucei, read-out: GI
# [7] = Inhibition of N-terminal His-tagged Trypanosoma brucei pteridine reductase 1 using di-hydrobiopterine as substrate measured at 1 min interval for 50 mins in presence of NADPH; method in brief: as §1
# [8] = Cytotoxicity against human A549 cells after 48 hrs by Celltiter-glo assay; format: cell-based
# [9] = Mitochondrial toxicity in human 786-O cells measured after 6 hrs by MitoTracker Red chloromethyl-X-rosamine based assay; format: cell-based, 786-0
# Cytochrome P450 1A2 = target: T2, Cytochrome P450 1A2 (Homo sapiens, UniProt P05177); experiment: Inhibition of human CYP1A2 expressed in baculovirus infected insect cells using beetle D-luciferin as substrate preincubated for 30 mins followed by NADPH addition and measured after 30 mins by CYP450-Glo assay
# T2 sequence (P05177 whole entry): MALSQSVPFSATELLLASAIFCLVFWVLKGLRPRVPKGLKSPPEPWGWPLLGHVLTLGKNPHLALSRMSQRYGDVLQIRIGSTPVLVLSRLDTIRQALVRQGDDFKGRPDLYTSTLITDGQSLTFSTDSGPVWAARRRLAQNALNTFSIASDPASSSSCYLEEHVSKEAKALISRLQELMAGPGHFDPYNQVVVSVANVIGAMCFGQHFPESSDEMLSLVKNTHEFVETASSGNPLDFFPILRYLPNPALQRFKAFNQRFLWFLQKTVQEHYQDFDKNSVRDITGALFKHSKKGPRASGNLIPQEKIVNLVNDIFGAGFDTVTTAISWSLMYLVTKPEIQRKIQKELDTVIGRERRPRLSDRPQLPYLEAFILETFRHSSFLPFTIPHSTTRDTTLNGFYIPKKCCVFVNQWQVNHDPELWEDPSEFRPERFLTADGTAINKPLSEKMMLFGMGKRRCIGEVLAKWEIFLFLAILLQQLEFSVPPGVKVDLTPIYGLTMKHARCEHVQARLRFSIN
# [10] = Selectivity ratio of IC50 for Leishmania major pteridine reductase 1 to IC50 for N-terminal His-tagged Trypanosoma brucei pteridine reductase 1
# Chain of Cytochrome P450 2C19 (P33261 whole entry): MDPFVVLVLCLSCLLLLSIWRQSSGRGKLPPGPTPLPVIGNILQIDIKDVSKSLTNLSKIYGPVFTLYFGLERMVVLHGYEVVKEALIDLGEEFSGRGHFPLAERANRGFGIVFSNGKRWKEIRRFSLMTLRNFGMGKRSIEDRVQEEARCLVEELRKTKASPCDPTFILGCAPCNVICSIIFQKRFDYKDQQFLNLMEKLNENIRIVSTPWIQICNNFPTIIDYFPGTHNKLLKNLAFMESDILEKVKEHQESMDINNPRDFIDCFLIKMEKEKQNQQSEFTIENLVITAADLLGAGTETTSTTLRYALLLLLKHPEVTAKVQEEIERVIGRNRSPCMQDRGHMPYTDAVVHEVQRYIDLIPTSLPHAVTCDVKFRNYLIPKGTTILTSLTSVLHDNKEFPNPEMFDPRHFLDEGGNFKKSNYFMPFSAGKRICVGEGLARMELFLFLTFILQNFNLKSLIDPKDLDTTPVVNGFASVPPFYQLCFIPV
Compound,IC50 (Cytochrome P450 2C19) [µM],growth inhibition (GI) (Leishmania infantum),inhibition [1] [%],IC50 (Cytochrome P450 3A4) [µM],inhibition (Trypanosoma brucei [2]) [%],GI50 [3] [µM],IC50 [4] [µM],IC50 (Cytochrome P450 2D6) [µM],IC50 (Cytochrome P450 2C9) [µM],MNTC at 72 h [5] [µM],growth inhibition (GI) (Trypanosoma cruzi),inhibition at 10 µM (Trypanosoma brucei [6]) [%],IC50 [7] [µM],GI50 at 48 h [8] [µM],IC50 at 6 h [9] [µM],IC50 (Cytochrome P450 1A2) [µM],Ratio IC50 [10],inhibition at 50 µM (Trypanosoma cruzi) [%],inhibition at 10 µM (Leishmania infantum) [%]
Nc1nc2ccc(S(=O)(=O)Cc3ccccc3)cc2s1,> 25,Non-Toxic,27.1,> 25,> 60,> 25,> 25,10 to 25,> 25,> 25,Non-Toxic,5,57.6,> 25,> 25,> 25,2 to 100,–,–
COc1cc(CNC(=O)c2ccc3nc(N)sc3c2)cc(OC)c1OC,> 25,Non-Toxic,67.1,> 25,30.8,> 25,> 25,> 25,> 25,> 25,–,9,–,> 25,> 25,> 25,2 to 100,19.8,–
COC(=O)C1CCN(C(=O)c2ccc(CNC(=O)c3ccc4nc(N)sc4c3)cc2)CC1,> 25,Non-Toxic,1.97,> 25,> 60,> 25,< 10,> 25,> 25,> 25,Non-Toxic,24,21.8,> 25,< 10,> 25,2 to 100,–,–
CSc1ccc2nc(N)sc2c1,< 10,Non-Toxic,26.9,> 25,16.7,> 25,< 10,< 10,> 25,> 25,–,12,–,> 25,< 10,< 10,2 to 100,22.5,–
Nc1nc2ccc(C(=O)NCCc3cccs3)cc2s1,> 25,Non-Toxic,18.3,> 25,> 60,> 25,< 10,< 10,> 25,> 25,–,17,7.5,> 25,> 25,10 to 25,2 to 100,29.8,–
COc1ccc2nc(N)sc2c1,10 to 25,Non-Toxic,15.2,10 to 25,29.9,> 25,< 10,< 10,> 25,> 25,–,6,–,< 10,< 10,10 to 25,2 to 100,32.9,–
N=C(N)c1ccc(OCCCCCOc2ccc(C(=N)N)cc2)cc1 [PENTAMIDINE],> 25,–,–,–,–,–,–,10 to 25,–,> 25,–,–,–,> 25,> 25,> 25,–,–,–
Nc1nc2ccc(C(=O)N(CCO)Cc3ccccc3)cc2s1,> 25,–,24.1,10 to 25,> 60,> 25,> 25,< 10,> 25,> 25,Non-Toxic,8,58.1,> 25,> 25,> 25,2 to 100,–,20
COC(=O)C1CCN(C(=O)c2ccc3nc(N)sc3c2)CC1,> 25,–,23.3,10 to 25,36.4,> 25,> 25,10 to 25,10 to 25,> 25,–,19,–,> 25,> 25,10 to 25,2 to 100,64.2,8
Nc1nc2ccc(S(=O)(=O)Cc3ccc(Cl)c(Cl)c3)cc2s1,< 10,–,26.9,10 to 25,16.7,> 25,> 25,< 10,> 25,10 to 25,–,37,–,10 to 25,> 25,> 25,2 to 100,32.8,21

# From ChEMBL document CHEMBL4387708, “Enhancement of Benzothiazoles as Pteridine Reductase-1 Inhibitors for the Treatment of Trypanosomatidic Infections” (J Med Chem, 2019)
